The test system of one assay is SEM cells. As to the kind of experiment: WST-1 metabolic activity assay. Format: cell-based. The settings on record: Homo sapiens, 72 h, read-out: metabolic activity. The procedure, abridged: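 Test compound came from a 10 mM DMSO stock. Cells were seeded at 5×10^4/well in triplicate with 5 or 10 μM final compound; controls got matched DMSO. After 72 h at 37°C, 5% CO2, WST-1 was added for a further 3 h. Absorbance was read at 450 nm (reference 620 nm), and metabolic activity given as % of DMSO control.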

For assay [1], the system named is RS4;11 cells. As to the kind of experiment: Apoptosis, Annexin V FITC / propidium iodide flow cytometry. The format is cell-based, human. Conditions: RS4;11, 5 μM, 72 h; DMSO 11.7%. For orientation: Flow cytometry measures light scatter and fluorescence of single cells or particles in a stream.
Assay [2] concerns RS4;11 cells. In words: Cell morphology, May Grünwald Giemsa staining. The format is cell-based, human. Conditions: 48 h.
For the next assay, the system named is cleaved caspase 3. As to the kind of experiment: Western blot, SEM cells. The format is cell-based, human. Conditions: 2.5 μM and 5.0 μM, 48 h. The procedure, abridged:
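SEM and RS4;11 cells were exposed to 2.5 or 5.0 μM test compound, or DMSO, for 48 h. Lysates of 1–5×10^6 cells were made in RIPA buffer with sonication. Cleaved caspase 3 was detected by western blot on PVDF with near-infrared imaging, using GAPDH as loading control.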

Another assay has as its system p-p38. In words: Western blot, SEM cells. The format is cell-based, human. The settings on record: 2.5 μM or 5.0 μM, 48 h. The procedure, abridged: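 SEM or RS4;11 cells took DMSO, 2.5 or 5.0 μM test compound for 48 h. Cells (1–5×10^6) were lysed in RIPA buffer with sonication, run on SDS gels, blotted to PVDF and imaged by near-infrared fluorescence. Bands were normalised to GAPDH, and the phospho/total protein ratio was set relative to DMSO control (=1).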
Background: Immunoblotting shows a protein as a band on a membrane.

Another assay deals with Abl (Homo sapiens, UniProt P00519). In words: Kinase activity screening. The format is biochemical. Conditions: FX-9 at 2.5 μM, ATP at Km (45 μM). The method, boiled down: (§1)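 Radiometric substrate-phosphorylation screen covering a panel of 58 human kinases run by a contract service. […] Activity is given as a percentage of mean activity in positive control samples (100%). Values <30% were scored strong hits, 30–70% partial hits and >70% no hit.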

The next assay concerns the target AMPKα1 (Homo sapiens, UniProt Q13131). As to the kind of experiment: Kinase activity screening. Format: biochemical. The settings on record: FX-9 at 2.5 μM, ATP at Km (45 μM). The procedure, abridged:
as §1

In a further assay the target is ASK1 (Homo sapiens, UniProt Q99683). In words: Kinase activity screening. Format: biochemical. The settings on record: FX-9 at 2.5 μM, ATP at Km (200 μM). The method, boiled down:
as §1

For another assay, the target named is c-RAF (Homo sapiens, UniProt P04049). In words: Kinase activity screening. Format: biochemical. Conditions: FX-9 at 2.5 μM, ATP at Km (120 μM). The method, boiled down: (§2)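 Radiometric kinase-panel screen of 58 human kinases, measuring substrate phosphorylation. […] Activity is given as % of the mean positive-control kinase activity (100%). Below 30% counts as a strong hit, 30–70% as a partial hit, and above 70% as no hit.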

The target in a further assay is eEF-2K (Homo sapiens, UniProt O00418). In words: Kinase activity screening. The format is biochemical. The settings on record: FX-9 at 2.5 μM, ATP at Km (15 μM). The procedure, abridged: as §2
A further assay deals with IRAK4 (Homo sapiens, UniProt Q9NWZ3). In words: Kinase activity screening. The format is biochemical. The settings on record: FX-9 at 2.5 μM, ATP at Km (200 μM). The procedure, abridged:
as §1

The next assay addresses LOK (Homo sapiens, UniProt O94804). As to the kind of experiment: Kinase activity screening. The settings on record: FX-9 at 2.5 μM, ATP at Km (120 μM). The format is biochemical. The method, boiled down: as §1
In the next assay the target is Mnk2 (Homo sapiens, UniProt Q9HBH9). As to the kind of experiment: Kinase activity screening. Format: biochemical. The settings on record: FX-9 at 2.5 μM, ATP at Km (120 μM). The procedure, abridged: as §1
Another assay deals with p70S6K (Homo sapiens, UniProt P23443). As to the kind of experiment: Kinase activity screening. Format: biochemical. The settings on record: FX-9 at 2.5 μM, ATP at Km (15 μM). The procedure, abridged: as §2
The next assay deals with PAK2 (Homo sapiens, UniProt Q13177). In words: Kinase activity screening. Format: biochemical. Conditions: FX-9 at 2.5 μM, ATP at Km (90 μM). The method, boiled down:
as §1

The target of the next assay is ROCK-I (Homo sapiens, UniProt Q13464). As to the kind of experiment: Kinase activity screening. The format is biochemical. The settings on record: FX-9 at 2.5 μM, ATP at Km (70 μM). The procedure, abridged:
as §2

The target of the next assay is Rsk1 (Homo sapiens, UniProt Q15418). In words: Kinase activity screening. Format: biochemical. Conditions: FX-9 at 2.5 μM, ATP at Km (45 μM). The method, boiled down:
as §2

In a further assay the target is TAK1 (Homo sapiens, UniProt O43318). In words: Kinase activity screening. Format: biochemical. The settings on record: FX-9 at 2.5 μM, ATP at Km (45 μM). The method, boiled down: as §2
For a further assay, the target named is PI3 Kinase (p120g) (Homo sapiens, UniProt P48736). As to the kind of experiment: Kinase activity screening. Conditions: FX-9 at 2.5 μM, ATP at Km (100 μM). Format: biochemical. The method, boiled down:
as §1

Here are results for one compound from paper PMC6720533 (Biomolecules & Therapeutics, 2019).

Chain of AMPKα1 (Q13131 whole entry): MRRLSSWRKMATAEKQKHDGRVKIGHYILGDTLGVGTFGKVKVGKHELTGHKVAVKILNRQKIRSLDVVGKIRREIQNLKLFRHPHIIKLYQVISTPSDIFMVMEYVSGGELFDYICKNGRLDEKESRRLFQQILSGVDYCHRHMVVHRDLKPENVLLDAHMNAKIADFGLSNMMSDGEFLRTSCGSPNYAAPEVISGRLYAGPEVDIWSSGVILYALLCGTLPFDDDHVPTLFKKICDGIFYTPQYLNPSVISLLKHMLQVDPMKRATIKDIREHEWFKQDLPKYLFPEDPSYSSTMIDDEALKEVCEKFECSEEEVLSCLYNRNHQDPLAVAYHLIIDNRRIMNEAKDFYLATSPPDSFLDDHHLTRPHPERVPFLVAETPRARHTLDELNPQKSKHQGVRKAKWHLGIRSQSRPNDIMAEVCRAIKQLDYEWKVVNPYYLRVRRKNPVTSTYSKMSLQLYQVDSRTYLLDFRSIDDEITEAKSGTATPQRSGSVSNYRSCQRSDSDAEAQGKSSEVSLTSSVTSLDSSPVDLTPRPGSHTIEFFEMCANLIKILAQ
Chain of AMPKα1 (Q9Y478 whole entry partner): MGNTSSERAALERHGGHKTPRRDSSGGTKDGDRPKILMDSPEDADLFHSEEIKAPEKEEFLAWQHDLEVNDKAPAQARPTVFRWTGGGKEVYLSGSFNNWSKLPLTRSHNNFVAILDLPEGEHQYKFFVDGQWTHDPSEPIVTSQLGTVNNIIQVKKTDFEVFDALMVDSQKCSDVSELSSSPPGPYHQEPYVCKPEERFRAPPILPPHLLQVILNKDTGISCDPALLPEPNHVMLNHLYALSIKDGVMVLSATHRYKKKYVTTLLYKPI
Chain of AMPKα1 (P54619 whole entry partner): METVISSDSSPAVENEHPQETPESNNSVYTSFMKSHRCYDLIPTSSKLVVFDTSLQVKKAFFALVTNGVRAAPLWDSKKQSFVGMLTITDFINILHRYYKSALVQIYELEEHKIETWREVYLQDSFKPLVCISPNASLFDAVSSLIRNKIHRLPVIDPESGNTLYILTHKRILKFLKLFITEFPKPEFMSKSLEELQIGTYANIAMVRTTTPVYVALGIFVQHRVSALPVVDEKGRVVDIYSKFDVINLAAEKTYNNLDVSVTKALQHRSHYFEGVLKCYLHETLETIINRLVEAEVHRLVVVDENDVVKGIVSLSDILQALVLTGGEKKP
Chain of LOK (O94804 whole entry): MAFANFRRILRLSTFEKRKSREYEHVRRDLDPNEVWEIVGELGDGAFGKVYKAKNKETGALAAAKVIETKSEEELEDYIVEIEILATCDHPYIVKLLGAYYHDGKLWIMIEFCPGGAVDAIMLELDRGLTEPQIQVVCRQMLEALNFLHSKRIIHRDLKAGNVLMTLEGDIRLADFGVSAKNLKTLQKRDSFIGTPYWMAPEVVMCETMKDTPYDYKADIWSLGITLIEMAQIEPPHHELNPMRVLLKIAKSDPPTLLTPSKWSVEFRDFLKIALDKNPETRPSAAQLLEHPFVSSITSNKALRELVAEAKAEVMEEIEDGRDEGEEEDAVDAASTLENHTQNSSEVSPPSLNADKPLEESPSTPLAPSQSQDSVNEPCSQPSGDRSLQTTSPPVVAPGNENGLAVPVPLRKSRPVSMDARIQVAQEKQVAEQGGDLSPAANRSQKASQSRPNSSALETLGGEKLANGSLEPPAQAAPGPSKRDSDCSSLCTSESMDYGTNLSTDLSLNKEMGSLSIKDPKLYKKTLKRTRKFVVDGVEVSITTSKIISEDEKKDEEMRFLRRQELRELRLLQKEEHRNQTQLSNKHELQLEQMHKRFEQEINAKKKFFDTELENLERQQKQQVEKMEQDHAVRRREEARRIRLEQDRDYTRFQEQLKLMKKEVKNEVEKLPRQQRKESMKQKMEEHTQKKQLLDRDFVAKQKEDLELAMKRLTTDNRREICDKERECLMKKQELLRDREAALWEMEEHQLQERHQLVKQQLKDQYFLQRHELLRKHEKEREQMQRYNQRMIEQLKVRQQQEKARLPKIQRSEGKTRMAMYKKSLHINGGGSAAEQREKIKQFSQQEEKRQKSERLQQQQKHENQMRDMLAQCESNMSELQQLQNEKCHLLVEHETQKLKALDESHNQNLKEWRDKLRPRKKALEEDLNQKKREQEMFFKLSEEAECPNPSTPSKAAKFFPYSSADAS
Chain of p70S6K (P23443 whole entry): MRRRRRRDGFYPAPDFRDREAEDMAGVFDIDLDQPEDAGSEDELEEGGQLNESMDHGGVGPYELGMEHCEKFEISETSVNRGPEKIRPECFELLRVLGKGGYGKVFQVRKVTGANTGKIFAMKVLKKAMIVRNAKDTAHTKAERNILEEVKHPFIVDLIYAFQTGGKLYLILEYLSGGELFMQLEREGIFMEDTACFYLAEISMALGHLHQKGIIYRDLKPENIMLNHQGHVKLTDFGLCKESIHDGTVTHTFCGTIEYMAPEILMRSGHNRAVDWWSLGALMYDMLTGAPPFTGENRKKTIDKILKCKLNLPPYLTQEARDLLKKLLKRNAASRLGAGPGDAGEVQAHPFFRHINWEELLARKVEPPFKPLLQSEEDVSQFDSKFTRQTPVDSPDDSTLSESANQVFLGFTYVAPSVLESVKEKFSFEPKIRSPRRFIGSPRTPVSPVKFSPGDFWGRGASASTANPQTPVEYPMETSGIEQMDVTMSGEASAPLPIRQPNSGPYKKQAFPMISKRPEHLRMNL
Chain of PAK2 (Q13177 whole entry): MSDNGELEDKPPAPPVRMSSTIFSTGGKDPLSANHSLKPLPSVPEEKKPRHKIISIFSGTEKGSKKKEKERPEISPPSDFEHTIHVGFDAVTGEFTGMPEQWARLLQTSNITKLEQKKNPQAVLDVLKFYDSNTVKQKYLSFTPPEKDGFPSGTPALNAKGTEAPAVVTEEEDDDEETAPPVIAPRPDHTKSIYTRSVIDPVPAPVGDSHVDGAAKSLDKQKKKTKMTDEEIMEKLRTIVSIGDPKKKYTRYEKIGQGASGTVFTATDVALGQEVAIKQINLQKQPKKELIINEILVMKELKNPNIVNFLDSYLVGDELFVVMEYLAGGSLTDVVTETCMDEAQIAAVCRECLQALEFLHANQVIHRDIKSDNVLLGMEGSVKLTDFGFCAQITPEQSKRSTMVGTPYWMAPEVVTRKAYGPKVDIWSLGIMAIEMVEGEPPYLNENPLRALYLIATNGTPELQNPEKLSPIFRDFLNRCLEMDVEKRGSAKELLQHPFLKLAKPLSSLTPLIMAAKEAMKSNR
Chain of ASK1 (Q99683 whole entry): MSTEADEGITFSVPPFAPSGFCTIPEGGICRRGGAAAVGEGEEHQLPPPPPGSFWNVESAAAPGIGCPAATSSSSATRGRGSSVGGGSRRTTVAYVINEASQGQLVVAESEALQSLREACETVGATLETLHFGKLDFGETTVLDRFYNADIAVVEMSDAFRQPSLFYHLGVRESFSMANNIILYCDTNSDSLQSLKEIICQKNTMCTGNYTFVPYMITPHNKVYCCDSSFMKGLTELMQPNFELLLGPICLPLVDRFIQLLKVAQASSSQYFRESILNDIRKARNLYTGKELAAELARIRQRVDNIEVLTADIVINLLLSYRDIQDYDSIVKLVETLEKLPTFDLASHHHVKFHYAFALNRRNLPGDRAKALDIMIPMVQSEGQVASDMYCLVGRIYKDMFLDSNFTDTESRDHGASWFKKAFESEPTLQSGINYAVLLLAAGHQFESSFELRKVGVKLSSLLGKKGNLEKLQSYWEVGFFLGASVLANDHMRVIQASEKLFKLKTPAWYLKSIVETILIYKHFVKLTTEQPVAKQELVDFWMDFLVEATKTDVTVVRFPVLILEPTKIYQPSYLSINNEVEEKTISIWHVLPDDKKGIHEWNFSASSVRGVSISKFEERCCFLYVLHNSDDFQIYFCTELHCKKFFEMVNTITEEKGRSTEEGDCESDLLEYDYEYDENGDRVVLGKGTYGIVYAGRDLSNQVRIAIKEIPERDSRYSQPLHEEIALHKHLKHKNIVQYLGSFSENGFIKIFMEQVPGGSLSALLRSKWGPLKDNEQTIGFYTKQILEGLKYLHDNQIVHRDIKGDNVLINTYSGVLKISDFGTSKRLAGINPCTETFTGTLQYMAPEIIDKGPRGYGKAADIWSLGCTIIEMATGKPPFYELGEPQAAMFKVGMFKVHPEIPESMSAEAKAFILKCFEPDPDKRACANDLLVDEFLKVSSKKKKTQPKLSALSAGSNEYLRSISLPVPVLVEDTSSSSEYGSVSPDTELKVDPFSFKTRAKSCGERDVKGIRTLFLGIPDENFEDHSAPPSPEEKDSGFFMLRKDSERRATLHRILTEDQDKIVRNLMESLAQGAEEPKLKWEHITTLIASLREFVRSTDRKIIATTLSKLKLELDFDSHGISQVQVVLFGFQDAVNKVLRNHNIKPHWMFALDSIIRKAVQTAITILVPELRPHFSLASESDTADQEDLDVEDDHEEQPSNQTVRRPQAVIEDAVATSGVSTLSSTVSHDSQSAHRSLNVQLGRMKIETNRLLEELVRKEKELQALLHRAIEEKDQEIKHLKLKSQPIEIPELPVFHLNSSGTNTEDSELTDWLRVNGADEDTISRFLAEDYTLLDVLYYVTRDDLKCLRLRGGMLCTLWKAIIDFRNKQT
Chain of IRAK4 (Q9NWZ3 whole entry): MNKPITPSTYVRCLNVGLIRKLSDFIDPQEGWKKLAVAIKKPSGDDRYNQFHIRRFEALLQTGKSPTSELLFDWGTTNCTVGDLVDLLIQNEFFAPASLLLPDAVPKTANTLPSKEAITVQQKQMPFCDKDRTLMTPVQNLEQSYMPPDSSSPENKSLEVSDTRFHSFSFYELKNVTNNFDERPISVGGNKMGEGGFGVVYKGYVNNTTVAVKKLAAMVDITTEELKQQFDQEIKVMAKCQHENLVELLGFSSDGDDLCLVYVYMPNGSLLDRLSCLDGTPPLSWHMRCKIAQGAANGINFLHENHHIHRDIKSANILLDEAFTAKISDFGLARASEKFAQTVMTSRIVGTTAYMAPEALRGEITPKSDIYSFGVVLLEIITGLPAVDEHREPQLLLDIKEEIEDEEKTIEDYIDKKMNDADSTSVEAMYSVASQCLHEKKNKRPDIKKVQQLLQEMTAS

In the case of `Cc1ccc(-c2cc3ccccc3c(N)n2)cc1` [FX-9, 3-(p-Tolyl)isoquinolin-1-amine], the activity at 5 µM in the assay with SEM cells is 1.2%. Moreover, the activity at 10 µM in the assay with SEM cells is 0.6%. For the same compound, in the assay with RS4;11 cells [1], the “Apoptosis (total of early apoptotic and late apoptotic and necrotic cells)” value is 84.6%. The “cellular morphology (light microscopy)” value is “increased amount of vacuoles and karyopyknosis” in the assay on RS4;11 cells [2] (RS4;11, 1.0 μM); “Extensive cytoplasmic vacuolization, karyopyknosis, and karyolysis” in the assay with RS4;11 cells [2] (RS4;11, 2.5 μM). For the same compound, the “cleaved caspase 3 protein (western blot)” value in the assay on cleaved caspase 3 was “increased amount of cleaved caspase 3”. Further, the “p-p38 level (western blot)” value with p-p38 was “reduced”. Besides, the “Kinase activity (% control)” value at Abl worked out at 96 % control; at AMPKα1 it was 98 % control; on ASK1, 101 % control; on c-RAF, 92 % control; at eEF-2K, 86 % control; at IRAK4 it was 95 % control. The “Kinase activity (% control)” value at LOK came to 101 % control; on Mnk2, 90 % control; at p70S6K it was 85 % control; on PAK2, 88 % control; at ROCK-I it was 93 % control; at Rsk1, 95 % control. For the same compound, the results for the “Kinase activity (% control)” value at TAK1 and at PI3 Kinase (p120g) were 87 % control and 98 % control, respectively.
